Experimental data as given in paper PMC9007039 (Journal of medicinal chemistry, 2021).

Biological target: GPC3 (Homo sapiens, UniProt P51654)
Type: cell-based
Conditions: Hep3B cells, 5 µM peptide, confocal microscopy
Method in brief: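 Hep3B cells were seeded at ~70% confluence in EMEM with 10% FBS and no antibiotics. They were transfected with 5 nmol of each of three GPC3 siRNAs or a negative-control siRNA using a lipofection reagent. Knockdown was confirmed by anti-GPC3 Western blot with GAPDH as loading control. Cells were methanol-fixed and stained with 5 µM IRDye800-labelled peptide for 5 min at RT, plus anti-GPC3 and AF488 secondary. Intensities were quantified from confocal images.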

GPC3, sequence (P51654 25-580): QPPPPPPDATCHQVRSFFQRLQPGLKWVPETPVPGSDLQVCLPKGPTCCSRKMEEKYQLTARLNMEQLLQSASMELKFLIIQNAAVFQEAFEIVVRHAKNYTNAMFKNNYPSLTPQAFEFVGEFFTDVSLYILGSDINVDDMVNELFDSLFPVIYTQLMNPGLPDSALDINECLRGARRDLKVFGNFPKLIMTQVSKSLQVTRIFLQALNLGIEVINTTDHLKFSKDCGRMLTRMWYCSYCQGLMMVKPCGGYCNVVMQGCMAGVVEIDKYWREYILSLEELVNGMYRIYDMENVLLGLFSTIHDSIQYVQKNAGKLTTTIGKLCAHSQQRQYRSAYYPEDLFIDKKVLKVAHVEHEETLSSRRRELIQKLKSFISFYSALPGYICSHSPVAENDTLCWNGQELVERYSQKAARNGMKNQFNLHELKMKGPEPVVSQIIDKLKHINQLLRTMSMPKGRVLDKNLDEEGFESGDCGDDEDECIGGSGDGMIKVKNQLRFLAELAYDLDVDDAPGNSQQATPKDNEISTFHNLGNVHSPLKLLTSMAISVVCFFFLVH

Sequence: FEAEHNLALQTL [FEA*-IRDye800]
- difference in fluorescence intensity siCL versus siGPC3 cells, all 3 siRNAs: non-significant difference
